In brackets after ≈: the same amount, converted by molar mass.
How the values were obtained:
[1] = test system: Bacillus subtilis; assay: Antibacterial activity against Bacillus subtilis BD54; format: functional
[2] = test system: Enterococcus faecium; assay: Antibacterial activity against Enterococcus faecium 19434; format: functional
[3] = test system: Enterococcus faecium; assay: Antibacterial activity against Vancomycin resistant Enterococcus faecium VRE 700802; format: functional
[4] = test system: Mus musculus; assay: Effect on survival of mice after ip infection with Staphylococcus aureus Smith; format: functional
Procedure, shortened: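 Male Swiss-Webster mice (20–24 g) were given 10⁸ CFU of log-phase S. aureus Smith ip, grown in LB at 37 °C and washed in cold broth. A single iv tail-vein dose was given in DCP vehicle (10% DMA, 10% Cremophor EL in PBS, pH 9.5; 5 mL/kg) 15 min post-infection. Survival was scored at 72 h and ED50 derived.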

[5] = test system: Enterococcus faecalis; assay: Antibacterial activity against Enterococcus faecalis 29212; format: functional
[6] = test system: Staphylococcus aureus; assay: Antibacterial activity against methicillin resistant Staphylococcus aureus MRSA 1094; format: functional
[7] = test system: Escherichia coli; assay: Antibacterial activity against Escherichia coli J53; format: functional
[8] = test system: Staphylococcus aureus; assay: Antibacterial activity against Staphylococcus aureus smith; format: functional
[9] = test system: Staphylococcus aureus; assay: Antibacterial activity against Staphylococcus aureus 25293; format: functional
[10] = target: DNA polymerase III PolC-type (Bacillus subtilis (strain 168), UniProt P13267); assay: Binding affinity to Bacillus subtilis DNA polymerase3C; conditions: read-out: Ki
Chain of DNA polymerase III PolC-type (P13267 whole entry, the tested form may be a part): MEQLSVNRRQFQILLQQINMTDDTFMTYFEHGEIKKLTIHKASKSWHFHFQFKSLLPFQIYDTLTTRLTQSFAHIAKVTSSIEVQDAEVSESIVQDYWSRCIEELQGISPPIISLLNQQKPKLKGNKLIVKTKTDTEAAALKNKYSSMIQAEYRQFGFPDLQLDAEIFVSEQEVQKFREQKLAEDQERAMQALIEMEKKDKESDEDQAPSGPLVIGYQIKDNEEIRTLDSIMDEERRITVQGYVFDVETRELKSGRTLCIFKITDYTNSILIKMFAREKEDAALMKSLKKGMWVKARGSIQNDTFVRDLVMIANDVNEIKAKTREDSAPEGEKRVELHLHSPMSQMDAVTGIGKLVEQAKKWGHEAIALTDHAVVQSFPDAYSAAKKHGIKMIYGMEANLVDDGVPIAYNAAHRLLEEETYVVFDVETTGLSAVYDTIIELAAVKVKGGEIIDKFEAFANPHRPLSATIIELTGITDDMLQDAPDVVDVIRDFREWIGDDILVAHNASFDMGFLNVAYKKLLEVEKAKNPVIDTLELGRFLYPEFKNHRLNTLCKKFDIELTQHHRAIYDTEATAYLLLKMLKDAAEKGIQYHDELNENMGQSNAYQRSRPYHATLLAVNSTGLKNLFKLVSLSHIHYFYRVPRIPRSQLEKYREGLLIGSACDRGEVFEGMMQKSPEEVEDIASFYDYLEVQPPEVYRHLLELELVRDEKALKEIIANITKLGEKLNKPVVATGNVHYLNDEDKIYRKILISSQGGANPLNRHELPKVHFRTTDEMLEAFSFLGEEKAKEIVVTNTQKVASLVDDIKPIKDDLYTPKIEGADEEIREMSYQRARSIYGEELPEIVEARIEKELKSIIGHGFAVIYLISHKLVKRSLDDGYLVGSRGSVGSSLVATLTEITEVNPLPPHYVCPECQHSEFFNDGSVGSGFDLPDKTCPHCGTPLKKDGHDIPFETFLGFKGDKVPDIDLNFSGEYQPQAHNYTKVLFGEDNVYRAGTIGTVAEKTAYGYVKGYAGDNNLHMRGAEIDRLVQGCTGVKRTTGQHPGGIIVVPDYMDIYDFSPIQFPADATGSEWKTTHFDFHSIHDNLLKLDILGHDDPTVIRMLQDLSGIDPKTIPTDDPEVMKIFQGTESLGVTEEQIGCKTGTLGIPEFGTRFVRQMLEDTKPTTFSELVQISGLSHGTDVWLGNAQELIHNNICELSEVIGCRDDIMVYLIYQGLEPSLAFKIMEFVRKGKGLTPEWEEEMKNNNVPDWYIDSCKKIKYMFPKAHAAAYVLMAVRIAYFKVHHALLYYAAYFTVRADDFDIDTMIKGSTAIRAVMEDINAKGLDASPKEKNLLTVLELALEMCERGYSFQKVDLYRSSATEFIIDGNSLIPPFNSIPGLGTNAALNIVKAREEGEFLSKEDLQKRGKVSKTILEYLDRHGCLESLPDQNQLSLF
Procedure, shortened: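 Homogeneous recombinant B. subtilis pol IIIC was assayed in 96-well format on activated calf thymus DNA. Apparent Ki values were determined in a truncated assay lacking the competitor dGTP.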

Compound: CCc1cc(Nc2cc(=O)n(CCCCN3CCN(c4c(F)cc5c(=O)c(C(=O)O)cn(C6CC6)c5c4F)CC3CO)c(=O)[nH]2)ccc1C (stereo not given)
- MIC [1]: 0.625 µg/mL (≈ 0.921 µM)
- MIC [2]: 2.5 µg/mL (≈ 3.68 µM)
- MIC [3]: 2.5 µg/mL (≈ 3.68 µM)
- ED50 [4]: 35 mg/kg
- MIC [5]: 2.5 µg/mL (≈ 3.68 µM)
- MIC [6]: 5 µg/mL (≈ 7.37 µM)
- MIC [7]: > 40 µg/mL

Compound: CCc1cc(Nc2cc(=O)n(CCCCN3CCN(c4cc5c(cc4F)c(=O)c(C(=O)O)cn5-c4ccc(F)cc4F)CC3)c(=O)[nH]2)ccc1C
- MIC [1]: 0.313 µg/mL (≈ 0.445 µM)
- MIC [2]: 1.25 µg/mL (≈ 1.78 µM)
- MIC [3]: 1.25 µg/mL (≈ 1.78 µM)
- ED50 [4]: 27 mg/kg
- MIC [5]: 1.25 µg/mL (≈ 1.78 µM)
- MIC [7]: > 40 µg/mL

Compound: CCc1cc(Nc2cc(=O)n(CCCCN3CCN(c4cc5c(cc4F)c(=O)c(C(=O)O)cn5-c4ccc(F)cc4)CC3)c(=O)[nH]2)ccc1C
- MIC [8]: 0.625 µg/mL (≈ 0.913 µM)
- MIC [1]: 0.156 µg/mL (≈ 0.228 µM)
- MIC [2]: 1.25 µg/mL (≈ 1.83 µM)
- MIC [3]: 1.25 µg/mL (≈ 1.83 µM)
- MIC [9]: 1.25 µg/mL (≈ 1.83 µM)
- MIC [5]: 0.625 µg/mL (≈ 0.913 µM)
- Ki [10]: 0.017 µM
- MIC [6]: 2.5 µg/mL (≈ 3.65 µM)
- MIC [7]: > 40 µg/mL

Compound: CCc1cc(Nc2cc(=O)n(CCCCN3CCN(c4cc5c(cc4F)c(=O)c(C(=O)O)cn5C4CC4)C[C@H]3C)c(=O)[nH]2)ccc1C
- MIC [1]: 0.313 µg/mL (≈ 0.485 µM)
- MIC [2]: 0.625 µg/mL (≈ 0.969 µM)
- MIC [3]: 0.625 µg/mL (≈ 0.969 µM)
- ED50 [4]: 20 mg/kg
- MIC [5]: 0.625 µg/mL (≈ 0.969 µM)
- MIC [6]: 2.5 µg/mL (≈ 3.88 µM)

Compound: CCc1cc(Nc2cc(=O)n(CCCCCN3CC4CCCN(c5cc6c(cc5F)c(=O)c(C(=O)O)cn6C5CC5)C4C3)c(=O)[nH]2)ccc1C (stereo not given)
- MIC [8]: 1.25 µg/mL (≈ 1.83 µM)
- MIC [1]: 1.25 µg/mL (≈ 1.83 µM)
- MIC [2]: > 80 µg/mL
- MIC [9]: 2.5 µg/mL (≈ 3.65 µM)
- MIC [5]: > 80 µg/mL
- Ki [10]: 0.041 µM
- MIC [6]: > 80 µg/mL
- MIC [7]: > 80 µg/mL

Compound: Cc1ccc(Nc2cc(=O)n(CCCCN3CCN(c4cc5c(cc4F)c(=O)c(C(=O)O)cn5C4CC4)CC3)c(=O)[nH]2)cc1C
- MIC [8]: 0.625 µg/mL (≈ 1.01 µM)
- MIC [1]: 0.313 µg/mL (≈ 0.508 µM)
- MIC [2]: 2.5 µg/mL (≈ 4.05 µM)
- MIC [3]: 1.25 µg/mL (≈ 2.03 µM)
- MIC [9]: 1.25 µg/mL (≈ 2.03 µM)
- MIC [5]: 2.5 µg/mL (≈ 4.05 µM)
- MIC [6]: 5 µg/mL (≈ 8.11 µM)
- MIC [7]: > 40 µg/mL

Compound: CCc1cc(Nc2cc(=O)n(CCCCCN3CC4OCCN(c5cc6c(cc5F)c(=O)c(C(=O)O)cn6C5CC5)C4C3)c(=O)[nH]2)ccc1C (stereo not given)
- MIC [8]: 0.625 µg/mL (≈ 0.91 µM)
- MIC [1]: 0.625 µg/mL (≈ 0.91 µM)
- MIC [2]: > 80 µg/mL
- MIC [3]: 10 µg/mL (≈ 14.6 µM)
- MIC [9]: 1.25 µg/mL (≈ 1.82 µM)
- MIC [5]: 5 µg/mL (≈ 7.28 µM)
- Ki [10]: 0.033 µM
- MIC [6]: 5 µg/mL (≈ 7.28 µM)
- MIC [7]: 40 µg/mL (≈ 58.2 µM)

Compound: CCc1cc(Nc2cc(=O)n(CCCCN3CCN(c4cc5c(cc4F)c(=O)c(C(=O)O)cn5C4CC4)CC3C)c(=O)[nH]2)ccc1C (stereo not given)
- MIC [1]: 0.313 µg/mL (≈ 0.485 µM)
- MIC [2]: 1.25 µg/mL (≈ 1.94 µM)
- MIC [3]: 0.626 µg/mL (≈ 0.971 µM)
- ED50 [4]: 20 mg/kg
- MIC [5]: 1.25 µg/mL (≈ 1.94 µM)
- Ki [10]: 0.026 µM
- MIC [6]: 1.25 µg/mL (≈ 1.94 µM)
- MIC [7]: 40 µg/mL (≈ 62 µM)

Compound: CCc1cc(Nc2cc(=O)n(CCCCN3CCN(c4c(F)cc5c(=O)c(C(=O)O)cn(CC)c5c4F)CC3)c(=O)[nH]2)ccc1C
- MIC [1]: 0.313 µg/mL (≈ 0.492 µM)
- MIC [2]: 1.25 µg/mL (≈ 1.96 µM)
- MIC [3]: 0.625 µg/mL (≈ 0.982 µM)
- MIC [5]: 1.25 µg/mL (≈ 1.96 µM)
- MIC [7]: > 40 µg/mL

Compound: CCc1cc(Nc2cc(=O)n(CCCCN3CCN(c4cc5c(cc4F)c(=O)c(C(=O)O)cn5C4CC4)C[C@@H]3C)c(=O)[nH]2)ccc1C
- MIC [2]: 1.25 µg/mL (≈ 1.94 µM)
- MIC [3]: 0.625 µg/mL (≈ 0.969 µM)
- MIC [9]: 1.25 µg/mL (≈ 1.94 µM)
- ED50 [4]: 30 mg/kg
- MIC [5]: 0.625 µg/mL (≈ 0.969 µM)
- MIC [6]: 1.25 µg/mL (≈ 1.94 µM)
- MIC [7]: 40 µg/mL (≈ 62 µM)

Compound: CCc1cc(Nc2cc(=O)n(CCCCO)c(=O)[nH]2)ccc1C
- MIC [8]: 5 µg/mL (≈ 15.8 µM)
- MIC [1]: 1.25 µg/mL (≈ 3.94 µM)
- MIC [2]: 5 µg/mL (≈ 15.8 µM)
- MIC [3]: 5 µg/mL (≈ 15.8 µM)
- MIC [9]: 5 µg/mL (≈ 15.8 µM)
- MIC [5]: 5 µg/mL (≈ 15.8 µM)
- Ki [10]: 0.066 µM
- MIC [6]: 5 µg/mL (≈ 15.8 µM)
- MIC [7]: > 40 µg/mL

Compound: O=C(O)c1cn(C2CC2)c2cc(N3CCN(CCCCn4c(=O)cc(Nc5ccccc5)[nH]c4=O)CC3)c(F)cc2c1=O
- MIC [8]: 2.5 µg/mL (≈ 4.25 µM)
- MIC [1]: 2.5 µg/mL (≈ 4.25 µM)
- MIC [2]: > 40 µg/mL
- MIC [3]: 40 µg/mL (≈ 68 µM)
- MIC [9]: 2.5 µg/mL (≈ 4.25 µM)
- MIC [5]: 10 µg/mL (≈ 17 µM)
- Ki [10]: 29 µM
- MIC [6]: > 40 µg/mL
- MIC [7]: > 40 µg/mL

Compound: CCc1cc(Nc2cc(=O)n(CCCCN3CCN(c4c(F)cc5c(=O)c(C(=O)O)cn(C6CC6)c5c4Cl)CC3)c(=O)[nH]2)ccc1C
- MIC [8]: 0.156 µg/mL (≈ 0.235 µM)
- MIC [1]: 0.078 µg/mL (≈ 0.117 µM)
- MIC [2]: 1.25 µg/mL (≈ 1.88 µM)
- MIC [3]: 0.625 µg/mL (≈ 0.94 µM)
- MIC [9]: 0.313 µg/mL (≈ 0.471 µM)
- MIC [5]: 0.625 µg/mL (≈ 0.94 µM)
- Ki [10]: 0.01 µM
- MIC [6]: 1.25 µg/mL (≈ 1.88 µM)
- MIC [7]: 20 µg/mL (≈ 30.1 µM)

— ChEMBL document CHEMBL1138117, “Hybrid antibacterials. DNA polymerase-topoisomerase inhibitors” (J Med Chem, 2006)
